OX1R antag-1: antagonists of human orexin 1 receptor; CHO/OX1R cells, Fluo-8 calcium fluorescence, orexin A; inhibition, % at 5 µM; actives 0.43% (n = 330,000); AID 434989;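 active means inhibition above its plate's threshold, mean inhibition of all tested compounds on the plate plus 3 SD, cut at about 37% in these data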
OX1R antag-2: antagonists of human orexin 1 receptor (OX1R). O43613. OX1R-expressing cells, FRET antagonist read-out. inhibition, % at 6.6 µM. actives 1.8% (n = 330,000); in the data active means inhibition mostly above about 38%, no sharp cut-off; inactive means mostly below about 40%
GalR3 antag: antagonists of human GalR3; O60755; HEK293 GalR3-CNG cAMP membrane potential fluorescence; galR3 body fused to GalR1 C-terminus; inhibition, % at 3 µM; actives 0.44% (n = 360,000); AID 651719;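 active means inhibition above the screen-wide average plus 3 SD, cut at about 13% in these data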;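 further: forskolin and galanin both at EC90 stimulate the cells; cAMP rise reported by CNG channel membrane potential dye signal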
Target sequence (O60755 1-299 limits assumed): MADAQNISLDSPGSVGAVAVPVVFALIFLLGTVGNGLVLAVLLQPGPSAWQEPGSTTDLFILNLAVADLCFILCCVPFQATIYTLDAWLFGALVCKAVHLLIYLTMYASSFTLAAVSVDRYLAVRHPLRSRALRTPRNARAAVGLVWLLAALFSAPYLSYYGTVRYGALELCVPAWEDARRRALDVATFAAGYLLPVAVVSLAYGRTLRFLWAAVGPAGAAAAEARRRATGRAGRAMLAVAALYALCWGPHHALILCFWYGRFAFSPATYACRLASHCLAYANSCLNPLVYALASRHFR
CHO parental Ca: counter-screen: ATP calcium response change in parental CHO cells; actives 0.63% (n = 330,000); AID 463079; parental CHO-K1, ATP-induced calcium, Fluo-8 fluorescence; inhibition, % at 5.6 µM;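 active means inhibition above that plate's mean sample inhibition plus 3 SD, cut at about 26% in these data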
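Test system: untransfected parental CHO cell line. Compound: one dose, 5.6 µM nominal. Detection: intracellular calcium via Fluo-8 no-wash fluorescent dye. Measure: % inhibition. Benchmarks: ATP-challenged DMSO wells low, unchallenged DMSO wells high.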
GPR7 antag: blocks human GPR7 receptor signaling; inhibition, % at 4.4 µM; AID 1861; actives 1.1% (n = 290,000); GPR7-expressing cells, fluorescence antagonist assay; P48145; in the data active means inhibition above about 16%, passing the limit was not always enough;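 further: cells stimulated with the agonist NPW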
GPR7 antag conf: confirmation of human GPR7 antagonists; shares compounds with GPR7 antag; GPR7-expressing cells, calcium fluorescence antagonist mode; inhibition, % at 4.4 µM; actives 52% (n = 2,400); in the data active means inhibition above about 24%;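 further: stimulated with the GPR7 agonist NPW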
MCHR1 antagonist: antagonizes human MCHR1, a GPR7 antagonist counter-screen; inhibition, % at 4.4 µM; MCHR1-expressing cells, fluorescence antagonist assay; actives 62% (n = 2,400); shares compounds with GPR7 antag; in the data active means inhibition above about 22%
Large screens that a line does not name were inactive (follow-up assays come after a bar, where shown). A selection: hits, their analogues and other compounds. The true share with any hit is near 3.1%.

O=C(CNC(=O)c1ccccc1F)NCc1cccnc1	none
Cc1onc(-c2cccc(Cl)c2Cl)c1C(=O)O/N=C(\N)c1ccc([N+](=O)[O-])o1	GPR7 antag 31 | GPR7 antag conf 45 | MCHR1 antagonist 55
COc1ccc(C(OCC(O)CNCCc2ccccc2)c2ccc(OC)cc2)cc1 (stereo unspecified)	GPR7 antag 61 (no result: OX1R antag-1, OX1R antag-2, CHO parental Ca) | GPR7 antag conf 35 | MCHR1 antagonist 53
COc1cc(/C=C/c2nc(-c3ccccc3O)n[nH]2)cc(OC)c1OC	GPR7 antag 21.7 | GPR7 antag conf 32.6 | MCHR1 antagonist 56.7
Cc1cccc(NC(=O)CC2C(=O)NCCN2C(=O)Nc2ccc(Cl)cc2)c1 (stereo unspecified)	GPR7 antag 21 (no result: OX1R antag-1, OX1R antag-2, CHO parental Ca) | GPR7 antag conf 33 | MCHR1 antagonist 47
COc1ccc(S(=O)(=O)N2CCCN(CC(=O)Nc3ccccc3F)CC2)cc1	GPR7 antag 30 | GPR7 antag conf inactive | MCHR1 antagonist 42
CCOCCCNCc1cc(Br)ccc1OCc1ccccc1	GPR7 antag 38 | GPR7 antag conf 36 | MCHR1 antagonist 42
CC(C)Cn1c(N)c(C(=O)COC(=O)c2cnccn2)c(=O)n(C)c1=O	none (no result: GPR7 antag)
CC(C)Cn1c(N)c(/C=N/NC(=O)c2ccc(Cl)cc2)c(=O)n(C)c1=O	none
CCC(C)NCCOCCOc1ccc(Cl)cc1Br (stereo unspecified)	GPR7 antag 47 | GPR7 antag conf inactive | MCHR1 antagonist inactive
O=C(Nc1ccc([N+](=O)[O-])cc1)c1ccc(Cn2cc([N+](=O)[O-])cn2)cc1	GPR7 antag 24 | GPR7 antag conf 66 | MCHR1 antagonist 72
COc1ccc(CNC(=O)C2CCN(S(=O)(=O)c3ccc4c(c3)CC(C)N4C(C)=O)CC2)cc1 (stereo unspecified)	none
CCc1ccc(CN(Cc2cccnc2)C(=O)/C=C/c2ccc(OC)cc2)cc1	GPR7 antag 39 | GPR7 antag conf 32 | MCHR1 antagonist 49
Cc1cc(=O)[nH]c(SCC(=O)Nc2ccccc2[N+](=O)[O-])n1	none
CN1CCN(c2cc(N3CCN(C(=O)c4ccco4)CC3)c3c4c(onc24)-c2ccccc2C3=O)CC1	none (no result: GalR3 antag)
COc1ccc2c3c(cccc13)C(=O)CC2	GPR7 antag 34 (no result: OX1R antag-1, OX1R antag-2, CHO parental Ca) | GPR7 antag conf inactive | MCHR1 antagonist 33
C=CCS(=O)(=O)N1CCCC(Cc2ccccc2C)(C(=O)OCC)C1 (stereo unspecified)	GPR7 antag 31 | GPR7 antag conf inactive | MCHR1 antagonist inactive
CCN1CCN(CCNC(=O)c2ccc(/C=C3/Sc4ccccc4N(Cc4ccccc4C)C3=O)cc2)CC1	GPR7 antag 26 (no result: OX1R antag-1, OX1R antag-2, CHO parental Ca) | GPR7 antag conf 83 | MCHR1 antagonist 91
C#CCN(C[C@H]1[C@H](OC(=O)Nc2cccs2)[C@H](OC(=O)Nc2cccs2)CN(C(=O)OC(C)C)N1C(=O)OC(C)C)S(=O)(=O)c1ccc(C)cc1	none (no result: OX1R antag-1, OX1R antag-2, CHO parental Ca, GPR7 antag)
COCCOC(=O)c1[nH]c2c(c1C)C(=O)CC(c1cc(OC)c(OC)c(OC)c1)C2 (stereo unspecified)	none
O=C(CCn1ccc2cc(S(=O)(=O)N3CCCC3)ccc21)NCCc1ccccc1	none
O=C(NCCCn1ccnc1)c1ccc(Cl)cc1[N+](=O)[O-]	none
COc1ccc(Oc2nc3c(c(=O)n(C)c(=O)n3C)n2Cc2cccc(OC)c2)cc1	none
CN1CCC(Oc2ccccc2Sc2ccc(C(F)(F)F)cc2)CC1	GPR7 antag 27 | GPR7 antag conf 30 | MCHR1 antagonist 64
CC1CC(C)C[N+](=C2C=C(N3CCCC3)CC(C)(C)C2)C1 (stereo unspecified)	GalR3 antag 28, GPR7 antag 50 (no result: OX1R antag-1, OX1R antag-2, CHO parental Ca) | GPR7 antag conf 58 | MCHR1 antagonist 53
O=C(Nc1ncccn1)c1cccc(F)c1	none
FC(F)(F)c1ccccc1NC(=S)Nc1cccc(Cl)c1	none
O=[N+]([O-])c1ccc(NC(=S)NCCc2ccc(Cl)cc2)cc1	OX1R antag-1 64, OX1R antag-2 71, CHO parental Ca 69, GPR7 antag 49 | GPR7 antag conf 65 | MCHR1 antagonist 70

Screens deposited in PubChem by The Scripps Research Institute Molecular Screening Center.
